Consider 18 molecules from ChEMBL document CHEMBL4364323, “Synthesis and biological evaluation of moxifloxacin-acetyl-1,2,3-1H-triazole-methylene-isatin hybrids as potential anti-tubercular agents against both drug-susceptible and drug-resistant Mycobacterium tuberculosis strains” (Eur J Med Chem, 2019).

pIC50: −log10 of the molar value. ≈ marks a conversion by molar mass, not a printed value.

For data set [1], the system named is Mycobacterium tuberculosis. In words: Antimycobacterial activity against Mycobacterium tuberculosis H37Rv incubated for 7 days by rapid direct susceptibility test. The class given is functional. The settings on record: 168 h. An outline of the steps: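 Two-fold compound dilutions were mixed with MTB suspension containing 4×10 -3 mg cells per well and incubated at 37 °C in a wet box. MIC was read from the quantity and state of cells in each well under a continuous visual high-magnification system and was re-determined 7 days later.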

The nature of data set [2]: Cytotoxicity against African green monkey Vero cells incubated for 72 hrs by MTT assay. The class given is cell-based. As to conditions: chlorocebus sabaeus. An outline of the steps:
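Compounds were dissolved in DMSO and tested at 128 to 4 μg/mL. VERO cells were grown in MEM with Earle's salts plus 10% FBS at 37 °C, 5% CO2, seeded at 1×10^4 cells/well and allowed to recover 24 h. Cells were then exposed to compound or drug-free medium for 72 h. Viability was read by MTT, and CC50 was calculated by Bliss analysis.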

Data set [3] can be described thus: Selectivity index, ratio of CC50 for African green monkey Vero cells to MIC for Mycobacterium tuberculosis H37Rv. The class given is toxicity. The settings on record: read-out: Selectivity Index.
Data set [4] in a line: Cmax in SPF ICR mouse at 100 mg/kg, sc. As to conditions: in vivo. The format is ADME, organism-based. Also on record: dose 100 mg/kg, route subcutaneous. An outline of the steps:
(§1)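 Female SPF ICR mice (20-25 g) dosed once at 100 mg/kg by subcutaneous injection. Plasma concentration-time data were collected. Cmax, Tmax, t1/2 and AUC0-inf were taken directly from the experimental data.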

The nature of data set [5]: Tmax in SPF ICR mouse at 100 mg/kg, sc. The class given is ADME, organism-based. The settings on record: in vivo. An outline of the steps:
as §1

Data set [6] in a line: AUC (0 to infinity) in SPF ICR mouse at 100 mg/kg, sc. The format is ADME, organism-based. Also on record: dose 100 mg/kg, route subcutaneous, time infinity. The settings on record: in vivo. An outline of the steps:
as §1

Data set [7] has as its target DNA gyrase subunit A/DNA gyrase subunit B (Mycobacterium tuberculosis (strain ATCC 25618 / H37Rv), UniProt P9WG45+P9WG47). In words: Inhibition of Mycobacterium tuberculosis DNA gyrase. The format is protein-complex assay.
A short description of data set [8]: Half life in SPF ICR mouse at 100 mg/kg, sc. The class given is ADME, organism-based. As to conditions: in vivo.
The next data set has as its system CHO. The experiment in a line: Cytotoxicity against CHO cells assessed as slight change in cell viability at 128 to 4 ug/ml. As to conditions: chinese hamster. The format is cell-based, Cricetulus griseus.

What is called MIC is the smallest concentration in the dilution series that meets the test's criterion for growth inhibition. As usually defined, the CC50 is the concentration giving 50% cytotoxicity. As a reminder, the Cmax is the maximum level reached in the sampled fluid or tissue. A word on the Tmax: it is the time at which the peak concentration occurs. One may read the AUC(0-inf) as the area under the concentration-time curve extrapolated to infinity. What is called pIC50 is the negative decadic logarithm of the IC50, by convention in mol/L. Broadly, the half-life is how long it takes for the measured level to halve.

Sequence of DNA gyrase subunit A/DNA gyrase subunit B (P9WG45 whole entry): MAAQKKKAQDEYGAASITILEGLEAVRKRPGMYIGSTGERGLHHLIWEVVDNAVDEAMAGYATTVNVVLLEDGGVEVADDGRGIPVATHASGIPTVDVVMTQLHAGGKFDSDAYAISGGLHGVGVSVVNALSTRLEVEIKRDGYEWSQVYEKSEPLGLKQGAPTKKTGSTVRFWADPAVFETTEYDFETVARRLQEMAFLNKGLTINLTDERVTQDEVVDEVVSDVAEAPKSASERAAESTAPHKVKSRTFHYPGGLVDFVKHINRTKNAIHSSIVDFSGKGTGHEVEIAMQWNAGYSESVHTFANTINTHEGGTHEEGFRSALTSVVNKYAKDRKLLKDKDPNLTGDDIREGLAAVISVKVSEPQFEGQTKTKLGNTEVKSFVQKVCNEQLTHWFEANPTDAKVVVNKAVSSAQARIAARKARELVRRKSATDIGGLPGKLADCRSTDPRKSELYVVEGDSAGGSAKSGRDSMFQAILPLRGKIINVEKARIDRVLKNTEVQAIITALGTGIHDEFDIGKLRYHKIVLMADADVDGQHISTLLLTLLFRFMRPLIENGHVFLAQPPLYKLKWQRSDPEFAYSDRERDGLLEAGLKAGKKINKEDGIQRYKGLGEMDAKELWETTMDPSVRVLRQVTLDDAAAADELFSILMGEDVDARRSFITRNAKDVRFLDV
Sequence of DNA gyrase subunit A/DNA gyrase subunit B (P9WG47 whole entry): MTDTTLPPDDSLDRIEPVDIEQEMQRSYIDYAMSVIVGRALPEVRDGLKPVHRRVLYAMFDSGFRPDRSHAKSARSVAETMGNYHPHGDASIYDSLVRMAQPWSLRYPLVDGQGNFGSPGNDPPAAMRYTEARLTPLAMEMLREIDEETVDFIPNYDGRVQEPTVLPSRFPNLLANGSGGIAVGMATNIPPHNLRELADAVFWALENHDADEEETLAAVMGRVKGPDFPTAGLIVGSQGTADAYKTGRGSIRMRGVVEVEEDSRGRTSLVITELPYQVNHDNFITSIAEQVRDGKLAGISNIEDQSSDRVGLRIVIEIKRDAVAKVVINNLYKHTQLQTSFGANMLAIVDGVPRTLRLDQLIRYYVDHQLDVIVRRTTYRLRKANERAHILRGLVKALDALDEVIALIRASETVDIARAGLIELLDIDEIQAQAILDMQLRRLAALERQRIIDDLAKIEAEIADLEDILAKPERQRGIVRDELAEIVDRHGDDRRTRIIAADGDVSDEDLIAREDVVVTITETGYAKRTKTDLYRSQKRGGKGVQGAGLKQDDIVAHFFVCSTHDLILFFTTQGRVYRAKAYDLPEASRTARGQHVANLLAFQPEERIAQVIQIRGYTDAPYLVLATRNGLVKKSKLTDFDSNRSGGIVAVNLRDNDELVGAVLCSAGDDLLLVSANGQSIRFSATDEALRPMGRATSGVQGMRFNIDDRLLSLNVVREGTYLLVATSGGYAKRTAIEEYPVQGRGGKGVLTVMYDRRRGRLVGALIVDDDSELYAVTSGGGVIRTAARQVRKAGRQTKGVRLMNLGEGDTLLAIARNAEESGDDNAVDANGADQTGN

Consider `CO[C@H]1/C=C/O[C@@]2(C)Oc3c(C)c(O)c4c(O)c(c(/C=N/N5CCN(C)CC5)c(O)c4c3C2=O)NC(=O)/C(C)=C\C=C\[C@H](C)[C@H](O)[C@@H](C)[C@@H](O)[C@@H](C)[C@H](OC(C)=O)[C@@H]1C` [RIFAMPIN], for which inhibition of growth in [1] (MIC) required 0.06 µg/mL (≈ 0.0729 µM). This molecule also showed a CC50 at 72 h in [2] above 128 µg/mL. For the same molecule, the selectivity ratio in [3] was above 512.
`COc1c(N2C[C@H]3CCCN(C(=O)Cn4cc(CN5C(=O)/C(=N/NC(N)=S)c6cccc(F)c65)nn4)[C@H]3C2)c(F)cc2c(=O)c(C(=O)O)cn(C3CC3)c12`: in data set [1], it took 8 µg/mL (≈ 10.5 µM) to inhibit growth (MIC). The same molecule came in with a CC50 at 72 h in data set [2] of 8 µg/mL (≈ 10.5 µM). Moreover, the selectivity ratio in data set [3] worked out at 1.
In turn, `COc1c(N2C[C@@H]3CCCN[C@@H]3C2)c(F)cc2c(=O)c(C(=O)O)cn(C3CC3)c12` [MOXIFLOXACIN] returned an MIC in data set [1] of 0.12 µg/mL (≈ 0.299 µM). The same molecule showed a Cmax in data set [4] of 10800 ng/mL. Moreover, the Tmax in data set [5] was 27 min. This molecule returned an AUC(0-inf) in data set [6] of 19200 ng·h/mL.
Regarding `NNC(=O)c1ccncc1` [ISONIAZID], the lowest concentration to inhibit growth in data set [1] (MIC) was 0.12 µg/mL (≈ 0.875 µM). Besides, the selectivity ratio in [3] turned out to be 1024.
For the molecule `COc1c(N2C[C@H]3CCCN(C(=O)Cn4cc(CN5C(=O)/C(=N/O)c6cc(F)ccc65)nn4)[C@H]3C2)c(F)cc2c(=O)c(C(=O)O)cn(C3CC3)c12`, the MIC in data set [1] was 2 µg/mL (≈ 2.85 µM). The same molecule showed a cytotoxic concentration (CC50) at 72 h in [2] of 16 µg/mL (≈ 22.8 µM). For the same molecule, the selectivity ratio in data set [3] was found to be 8.
The matching figures for `CO/N=C1/C(=O)N(Cc2cn(CC(=O)N3CCC[C@@H]4CN(c5c(F)cc6c(=O)c(C(=O)O)cn(C7CC7)c6c5OC)C[C@@H]43)nn2)c2ccc(C)cc21`: 4 µg/mL (≈ 5.61 µM), 64 µg/mL (≈ 89.8 µM) and 16.
Take `COc1c(N2C[C@H]3CCCN(C(=O)Cn4cc(CN5C(=O)C(=O)c6ccccc65)nn4)[C@H]3C2)c(F)cc2c(=O)c(C(=O)O)cn(C3CC3)c12`: 0.25 µg/mL (≈ 0.373 µM) was the least that counted as inhibitory in [1] (MIC). In data set [2], this molecule returned a CC50 at 72 h of 32 µg/mL (≈ 47.8 µM). Also, in data set [3], the selectivity ratio was determined as 128. In data set [7], this molecule had a pIC50 of 5.22.
In data set [1], `COc1c(N2C[C@H]3CCCN(C(=O)Cn4cc(CN5C(=O)/C(=N/O)c6ccccc65)nn4)[C@H]3C2)c(F)cc2c(=O)c(C(=O)O)cn(C3CC3)c12` returned an MIC of 1 µg/mL (≈ 1.46 µM). Besides, in data set [2], the CC50 at 72 h worked out at 32 µg/mL (≈ 46.7 µM). The selectivity ratio in data set [3] is 32.
The matching figures for `COc1c(N2C[C@H]3CCCN(C(=O)Cn4cc(CN5C(=O)C(=O)c6cc(F)ccc65)nn4)[C@H]3C2)c(F)cc2c(=O)c(C(=O)O)cn(C3CC3)c12`: 1 µg/mL (≈ 1.45 µM), 16 µg/mL (≈ 23.3 µM) and 16.
On the same counts, the results for `COc1c(N2C[C@H]3CCCN(C(=O)Cn4cc(CN5C(=O)C(=O)c6cc(C)ccc65)nn4)[C@H]3C2)c(F)cc2c(=O)c(C(=O)O)cn(C3CC3)c12` are 2 µg/mL (≈ 2.93 µM), 64 µg/mL (≈ 93.6 µM) and 32.
The matching figures for `COc1c(N2C[C@H]3CCCN(C(=O)Cn4cc(CN5C(=O)C(=O)c6cccc(F)c65)nn4)[C@H]3C2)c(F)cc2c(=O)c(C(=O)O)cn(C3CC3)c12`: 8 µg/mL (≈ 11.6 µM), 32 µg/mL (≈ 46.5 µM) and 4.
On to `COc1c(N2C[C@H]3CCCN(C(=O)Cn4cc(CN5C(=O)/C(=N/O)c6cccc(F)c65)nn4)[C@H]3C2)c(F)cc2c(=O)c(C(=O)O)cn(C3CC3)c12`, for which the MIC in [1] is 16 µg/mL (≈ 22.8 µM). For the same molecule, it took 16 µg/mL (≈ 22.8 µM) to reach half-maximal cytotoxicity in data set [2] (CC50 at 72 h). Besides, the selectivity ratio in [3] stood at 1.
In [1], `COc1c(N2CCNC(C)C2)c(F)cc2c(=O)c(C(=O)O)cn(C3CC3)c12` (centres undefined) [GATIFLOXACIN] had an MIC of 0.5 µg/mL (≈ 1.33 µM). In data set [2], this molecule gave a CC50 at 72 h of 64 µg/mL (≈ 170 µM). Further, the selectivity ratio in data set [3] worked out at 128. This molecule gave a pIC50 in [7] of 4.88.
`CO/N=C1/C(=O)N(Cc2cn(CC(=O)N3CCC[C@@H]4CN(c5c(F)cc6c(=O)c(C(=O)O)cn(C7CC7)c6c5OC)C[C@@H]43)nn2)c2ccccc21`: in data set [1], the MIC came out at 0.5 µg/mL (≈ 0.716 µM). The same molecule came in with a CC50 at 72 h in data set [2] of 128 µg/mL (≈ 183 µM). Also, the selectivity ratio in data set [3] is 256. This molecule showed a pIC50 in data set [7] of 5.07. This molecule returned a Cmax in data set [4] of 3250 ng/mL. The molecule also gave a half-life in data set [8] of 186 min. The Tmax in data set [5] was 39 min. For the same molecule, the AUC(0-inf) in data set [6] is 6440 ng·h/mL. Moreover, in the data set on CHO, the Activity result was “Toxic”.
Take `COc1c(N2C[C@H]3CCCN(C(=O)Cn4cc(CN5C(=O)/C(=N/NC(N)=S)c6ccccc65)nn4)[C@H]3C2)c(F)cc2c(=O)c(C(=O)O)cn(C3CC3)c12`: the MIC in data set [1] worked out at 0.12 µg/mL (≈ 0.162 µM). In addition, the CC50 at 72 h in data set [2] worked out at 16 µg/mL (≈ 21.5 µM). Further, in data set [3], the selectivity ratio was 128. Moreover, the pIC50 in [7] is 5.17. For the same molecule, the peak concentration (Cmax) in data set [4] came out at 1400 ng/mL. This molecule also had a half-life in [8] of 258 min. Also, the time of peak concentration (Tmax) in data set [5] was 52 min. The molecule also registered an AUC(0-inf) in [6] of 3270 ng·h/mL. Besides, in the data set on CHO, the Activity result was “Toxic”.
Molecule `COc1c(N2C[C@H]3CCCN(C(=O)Cn4cc(CN5C(=O)/C(=N/NC(N)=S)c6cc(F)ccc65)nn4)[C@H]3C2)c(F)cc2c(=O)c(C(=O)O)cn(C3CC3)c12` yielded a minimum inhibitory concentration (MIC) in data set [1] of 0.25 µg/mL (≈ 0.329 µM). Moreover, the CC50 at 72 h in [2] was 8 µg/mL (≈ 10.5 µM). Besides, the selectivity ratio in data set [3] is 32. For the same molecule, the pIC50 in data set [7] was 4.98.
As for `CO/N=C1/C(=O)N(Cc2cn(CC(=O)N3CCC[C@@H]4CN(c5c(F)cc6c(=O)c(C(=O)O)cn(C7CC7)c6c5OC)C[C@@H]43)nn2)c2ccc(F)cc21`, the MIC in data set [1] was 1 µg/mL (≈ 1.4 µM). Moreover, the CC50 at 72 h in data set [2] is 32 µg/mL (≈ 44.6 µM). Further, the selectivity ratio in data set [3] worked out at 32.
On the same counts, the results for `CO/N=C1/C(=O)N(Cc2cn(CC(=O)N3CCC[C@@H]4CN(c5c(F)cc6c(=O)c(C(=O)O)cn(C7CC7)c6c5OC)C[C@@H]43)nn2)c2c(F)cccc21` are 16 µg/mL (≈ 22.3 µM), 16 µg/mL (≈ 22.3 µM) and 1.
